# pEC50: −log10 of the molar value.
# Experiments:
# [1] = system: Human immunodeficiency virus 1; test: Antiviral activity against HIV1 3B in MT2 cells by MTT assay; type: functional, organism-based; settings: for pEC50: Human immunodeficiency virus 1, 3B, MT2, read-out: EC50; for EC50: mt2
# Outline: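 HIV-1 IIIB infection of MT-2 human T cells, with MTT colorimetric read-out of cell protection.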
# MT2 = test: Cytotoxicity against human MT2 cells by MTT assay; type: functional
SMILES,pEC50 [1],CC50 (MT2) [µM],EC50 [1]
Clc1ccc(Nc2nccs2)cc1OCC1=CCCC1,5.30,15,
COCc1ccnc(Nc2ccc(Cl)c(OCC=C(C)C)c2)n1,,> 25,Not Active
N#Cc1ccc(Nc2nccs2)cc1OCc1ccsc1,,1.1,Not Active
N#Cc1ccc(Nc2nccs2)cc1OCc1nccs1,5.35,20,
COc1cc(OC)nc(Nc2ccc(Cl)c(OCC=C(C)C)c2)n1,,28,
N#Cc1ccc(Nc2nccs2)cc1OCc1ccoc1,,4,Not Active
CC(C)=CCOc1cc(Nc2ncccn2)ccc1Cl,,2.5,
CC(C)=CCOc1cc(Nc2nccs2)ccc1C(=O)O,,17,Not Active
Clc1ccc(Nc2nccs2)cc1OCc1ccccc1,5.22,17,
CC(C)=CCOc1cc(Nc2nccc(CO)n2)ccc1Cl,,0.22,Not Active
CC(C)=CCOc1cc(Nc2nccs2)ccc1C#N,,0.75,
N#Cc1ccc(Nc2nccs2)cc1OCC1=CCCC1,,1.7,Not Active
Clc1ccc(Nc2nccs2)cc1OCc1nccs1,,20,Not Active
N#Cc1ccc(Nc2nccs2)cc1OCc1ccco1,5.92,18,
Clc1ccc(Nc2nccs2)cc1OCc1ccoc1,5.15,26,
CC1=C(COc2cc(Nc3nccs3)ccc2Cl)CCC1,,11,Not Active
CSc1ccnc(Nc2ccc(Cl)c(OCC=C(C)C)c2)n1,,2.8,
COc1ccnc(Nc2ccc(C)c(OCC=C(C)C)c2)n1,6.49,41,
CC/C(C)=C\COc1cc(Nc2nccs2)ccc1Cl,6.00,18,
COc1ccc(Nc2nc(CO)cs2)cc1OCC=C(C)C,5.05,80,
COc1cc(N)nc(Nc2ccc(Cl)c(OCC=C(C)C)c2)n1,,19,
Clc1ccc(Nc2nccs2)cc1OCc1ccsc1,5.26,38,
Clc1ccc(Nc2nccs2)cc1OCc1cccs1,5.00,38,
CC(C)=CCOc1cc(Nc2ncc(Br)c(N)n2)ccc1Cl,6.15,12,
N#Cc1ccc(Nc2nccs2)cc1OCc1cccs1,,4.1,Not Active
Clc1ccc(Nc2nccs2)cc1OCC1CCCCC1,,15,Not Active
CC(C)=CCOc1cc(Nc2nc(C)cc(N)n2)ccc1Cl,,< 0.004,Not Active
CC(C)=CCOc1cc(Nc2nc(N)cc(Cl)n2)ccc1Cl,,0.014,Not Active
Clc1ccc(Nc2nccs2)cc1OCc1ccco1,5.40,18,

# Reference: ChEMBL document CHEMBL1149430, “Optimization of diarylamines as non-nucleoside inhibitors of HIV-1 reverse transcriptase” (Bioorg Med Chem Lett, 2006)
